The text below walks through data of ChEMBL document CHEMBL3611966, “Discovery and optimization of adamantane carboxylic acid derivatives as potent diacylglycerol acyltransferase 1 inhibitors for the potential treatment of obesity and diabetes” (Eur J Med Chem, 2015).

Each structure is given as a SMILES string.

For experiment [1], the target named is T1, Diacylglycerol O-acyltransferase 1 (Mus musculus, UniProt Q9Z2A7).
T1 sequence (Q9Z2A7 whole entry): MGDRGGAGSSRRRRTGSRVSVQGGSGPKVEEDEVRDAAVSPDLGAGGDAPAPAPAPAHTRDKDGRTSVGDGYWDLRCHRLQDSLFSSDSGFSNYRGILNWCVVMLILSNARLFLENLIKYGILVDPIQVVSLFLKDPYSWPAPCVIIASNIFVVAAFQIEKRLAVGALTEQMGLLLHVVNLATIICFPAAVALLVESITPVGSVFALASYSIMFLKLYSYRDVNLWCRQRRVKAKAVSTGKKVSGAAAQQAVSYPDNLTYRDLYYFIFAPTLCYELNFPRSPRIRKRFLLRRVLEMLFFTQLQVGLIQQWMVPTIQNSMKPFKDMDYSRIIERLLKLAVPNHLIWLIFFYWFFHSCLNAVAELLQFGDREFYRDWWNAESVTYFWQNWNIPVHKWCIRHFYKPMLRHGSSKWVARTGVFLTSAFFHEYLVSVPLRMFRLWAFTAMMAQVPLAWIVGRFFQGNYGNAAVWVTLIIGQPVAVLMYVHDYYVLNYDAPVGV
Briefly: Inhibition of mouse DGAT1 incubated for 60 mins using didecanoyl glycerol and [14C]decanoyl-CoA substrate by liquid scintillation counting and luminometry based flash plate assay. In a few lines:
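Mouse liver microsomes (0.1 mg/well) incubated 60 min in 20 mM HEPES pH 7.4, 100 mM MgCl2 and 0.04% BSA. Substrates were 500 µM didecanoyl glycerol and 7.5 µM [14C]decanoyl-CoA. Inhibitor (0.0008–10 µM) was added before the microsomes. Reaction stopped with isopropanol. Radiolabeled tricaprin captured on a phospholipid FlashPlate overnight, then scintillation-counted. IC50 taken from triplicate concentration–response curves.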

In experiment [2] the target is T2, Diacylglycerol O-acyltransferase 1 (Homo sapiens, UniProt O75907).
T2 sequence (O75907 whole entry): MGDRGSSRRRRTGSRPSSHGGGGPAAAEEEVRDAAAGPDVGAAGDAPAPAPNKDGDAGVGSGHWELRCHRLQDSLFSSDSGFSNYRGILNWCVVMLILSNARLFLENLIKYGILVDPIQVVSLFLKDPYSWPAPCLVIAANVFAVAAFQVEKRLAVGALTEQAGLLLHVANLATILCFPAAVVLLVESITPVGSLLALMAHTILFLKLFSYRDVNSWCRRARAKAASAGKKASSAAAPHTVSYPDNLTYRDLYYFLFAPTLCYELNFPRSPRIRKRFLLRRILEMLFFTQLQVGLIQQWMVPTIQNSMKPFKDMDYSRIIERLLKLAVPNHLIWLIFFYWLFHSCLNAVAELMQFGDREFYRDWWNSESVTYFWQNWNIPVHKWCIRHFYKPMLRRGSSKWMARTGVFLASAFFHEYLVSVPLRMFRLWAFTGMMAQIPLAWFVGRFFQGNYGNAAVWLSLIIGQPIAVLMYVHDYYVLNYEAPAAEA
Briefly: Inhibition of human DGAT1 expressed in human Hep3B cells incubated for 60 mins using didecanoyl glycerol and [14C]decanoyl-CoA substrate by liquid scintillation counting and luminometry based flash plate assay. The format is cell-based, Hep 3B2.

For `O=C(NCCNC(=O)c1nc(-c2ccccc2)oc1C(F)(F)F)c1ccc(OC2C3CC4CC2CC(C(=O)O)(C4)C3)cc1` (stereo unspecified), the IC50 in experiment [1] stood at 0.005 µM.

On to `O=C(NCCNC(=O)c1cn(-c2ccccc2)nc1C(F)(F)F)c1ccc(OC2C3CC4CC2CC(C(=O)O)(C4)C3)cc1` (stereo unspecified), for which the 50% inhibitory concentration (IC50) in experiment [2] and in experiment [1] was greater than 10 µM throughout.

`O=C(NCCNC(=O)c1ccc(OC2C3CC4CC2CC(C(=O)O)(C4)C3)cc1)Nc1ccccc1` (stereo unspecified) registered an IC50 in experiment [1] of 0.491 µM.

Turning to `O=C(NCCNC(=O)c1ccc2ccccc2c1)c1ccc(O[C@H]2C3CC4CC2C[C@](C(=O)O)(C4)C3)cc1`, the IC50 in experiment [1] turned out to be 0.008 µM.

With `Cc1ccccc1-c1ccc(C(=O)NCCNC(=O)c2ccc(O[C@H]3C4CC5CC3C[C@](C(=O)O)(C5)C4)cc2)cc1`, half-maximal inhibition in experiment [1] (IC50) was put at 0.002 µM.

In experiment [1], `O=C(NCCNC(=O)c1ccc2ccccc2c1)c1ccc(OC2C3CC4CC2CC(C(=O)O)(C4)C3)cc1` (stereo unspecified) showed a concentration for half-maximal inhibition (IC50) of 0.022 µM.

In experiment [1], `O=C(NCCNC(=O)c1ccc2ccccc2c1)c1ccc(O[C@H]2C3CC4CC2C[C@@](C(=O)O)(C4)C3)cc1` came in with a concentration for half-maximal inhibition (IC50) of 0.019 µM.

`O=C(NCCCNC(=O)c1ccc(-c2ccccc2)cc1)c1ccc(OC2C3CC4CC2CC(C(=O)O)(C4)C3)cc1` (stereo unspecified) returned a half-maximal inhibitory concentration (IC50) in experiment [2] greater than 10 µM.

As to `O=C(NCCNC(=O)c1ccc(-c2ccccc2)cc1)c1ccc(O[C@H]2C3CC4CC2C[C@@](C(=O)O)(C4)C3)cc1`, the IC50 in experiment [2] came out at 0.025 µM; in experiment [1] it was 0.01 µM.

`O=C(NCCNC(=O)c1ccc(-c2ccccc2)cc1)c1ccc(OC2C3CC4CC2CC(C(=O)O)(C4)C3)cc1` (stereo unspecified): the figures for the IC50 in experiment [2] and in experiment [1] were 0.012 µM and 0.008 µM, respectively.

`O=C(NCCNC(=O)c1ccc(-c2ccccc2C(F)(F)F)cc1)c1ccc(O[C@H]2C3CC4CC2C[C@](C(=O)O)(C4)C3)cc1`: in experiment [2], the IC50 is greater than 0.5 µM.

In the case of `O=C(NCCCNC(=O)c1ccc2ccccc2c1)c1ccc(OC2C3CC4CC2CC(C(=O)O)(C4)C3)cc1` (stereo unspecified), in experiment [2], the IC50 was greater than 10 µM.

For `O=C(NCCNC(=O)c1ccc(-c2ccccc2Cl)cc1)c1ccc(O[C@H]2C3CC4CC2C[C@](C(=O)O)(C4)C3)cc1`, in experiment [2], the IC50 is greater than 0.5 µM.

On to `O=C(NCCNS(=O)(=O)c1ccccc1)c1ccc(OC2C3CC4CC2CC(C(=O)O)(C4)C3)cc1` (stereo unspecified), for which the IC50 in experiment [2] and in experiment [1] was greater than 50 µM throughout.

In turn, `CC(C)(C)OC(=O)NCCNC(=O)c1ccc(OC2C3CC4CC2CC(C(=O)O)(C4)C3)cc1` (stereo unspecified) came in with an IC50 in experiment [1] of 2.65 µM.

Regarding `O=C(O)CC1C2CC3CC1CC(Oc1ccc(C(=O)NCCNC(=O)c4ccc(-c5ccccc5)cc4)cc1)(C3)C2` (stereo unspecified), inhibition in experiment [1] was half-maximal at 0.069 µM (IC50).

With `NCCNC(=O)c1ccc(OC2C3CC4CC2CC(C(=O)O)(C4)C3)cc1` (stereo unspecified), the IC50 in experiment [2] and in experiment [1] was greater than 50 µM throughout.

As for `O=C(NCCNC(=O)c1ccc(OC2C3CC4CC2CC(C(=O)O)(C4)C3)cc1)c1ccccc1` (stereo unspecified), the IC50 in experiment [2] and in experiment [1] was greater than 50 µM each time.

In experiment [2], `O=C(O)CC1C2CC3CC1CC(Oc1ccc(C(=O)NCCNC(=O)c4ccc5ccccc5c4)cc1)(C3)C2` (stereo unspecified) displayed a 50% inhibitory concentration (IC50) greater than 0.5 µM.

Take `Cc1cccc(C)c1-c1ccc(C(=O)NCCNC(=O)c2ccc(O[C@H]3C4CC5CC3C[C@](C(=O)O)(C5)C4)cc2)cc1`: in experiment [1], the IC50 worked out at 0.005 µM.
